Data set [1] can be described thus: Prodrug conversion in PBS buffer assessed as 5-Fluorouracil formation by measuring retention time at 100 uM in presence of Pd-resin measured upto 1 hr by UPLC analysis. It counts as ADME. The procedure, abridged:
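Prodrug (100 μM in PBS, pH 7.4) shaken at 1200 rpm, 37 °C with 1 mg/mL Pd resins (30 μm). Sampled at 10, 20, 40 min, 1, 3, 6, 24 and 48 h; analyzed by reverse-phase UPLC (C18, 60 °C, UV 254 nm), products identified by retention time against authentic standards.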

Another data set concerns BXPC-3. Put plainly: Antiproliferative activity against human BxPC-3 cells assessed as reduction in cell viability measured after 5 days by PrestoBlue reagent based assay. Format: functional. The note with it: BXPC-3, 120 h. A digest of the protocol:
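Cells in 10% FBS, 2 mM L-glutamine media at 37 °C, 5% CO₂ (HCT116 in McCoy's 5A, BxPC-3 in RPMI). Seeded at 3000 (HCT116) or 2500 (BxPC-3) cells/well and grown 48 h. Medium then replaced with drug-containing medium, 0.1% DMSO, for 5 d. PrestoBlue 10% v/v added for 1 h, fluorescence read ex 540/em 590 nm. Normalised to DMSO-only wells; sigmoidal variable-slope fit; n = 3.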

The nature of data set [2]: Prodrug conversion in human liver S9 fraction assessed as DH5FU metabolite formation at 1.6 mM incubated for 1 hr in presence of NADPH by 19F-NMR based analysis. The settings on record: s9, 1 h, 1600 µM. It counts as ADME, subcellular. The procedure, abridged:
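Compound added as 150 mM stock in DMSO-d₆, preincubated 5 min at 37 °C with enzyme mixture, then NADPH added (1 mM) and incubated 1 h at 37 °C, 600 rpm; controls without NADPH and without enzymes. Stopped with EtOAc, dried under N₂, redissolved in DMSO-d₆, DH5FU detected by ¹⁹F NMR vs authentic sample.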

A short description of data set [3]: Metabolic stability in rat hepatocytes assessed as intrinsic clearance at 1 uM measured per 10^6 cells by LC-MS/MS analysis. It counts as ADME, cell-based, Hepatocyte. The note with it: read-out: CLH. A digest of the protocol:
(§1)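 Suspended hepatocytes (0.5 × 10⁶ cells/mL) in Williams E medium with 2 mM L-glutamine and 25 mM HEPES at 37 °C, compound added with 0.25% v/v DMSO after preincubation; aliquots quenched into methanol with internal standard at time points, centrifuged, supernatant analyzed by LC-MS/MS; two control compounds included.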

Data set [4] is described as follows: Metabolic stability in human hepatocytes assessed as intrinsic clearance at 1 uM measured per 10^6 cells by LC-MS/MS analysis. It counts as ADME, cell-based, Hepatocyte. The settings on record: read-out: CLH. A digest of the protocol: as §1
The nature of data set [5]: Metabolic stability in rat hepatocytes assessed as half life at 1 uM by LC-MS/MS analysis. Format: ADME, cell-based, Hepatocyte. A digest of the protocol:
as §1

Data set [6] can be described thus: Metabolic stability in human hepatocytes assessed as half life at 1 uM by LC-MS/MS analysis. Format: ADME, cell-based, Hepatocyte. A digest of the protocol:
as §1

A short description of data set [7]: Plasma protein binding in human assessed as compound recovery at 5 uM. It counts as ADME, cell-free. The settings on record: read-out: Drug recovery. The procedure, abridged:
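Binding of compound at 5 μM measured in rat and human plasma, with compound recovery determined; n = 3.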

The nature of data set [8]: Stability in Sprague-Dawley rat hepatocytes assessed as parent compound remaining at 10 uM measured after 60 mins by UPLC analysis. Format: ADME, cell-based, Hepatocyte. The note with it: read-out: Stability. The procedure, abridged: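 Cryopreserved male Sprague–Dawley rat or male human hepatocytes (0.5 × 10⁶ cells/mL) in Leibovitz buffer with 10 μM compound, 37 °C, shaken 700 rpm, 60 min. Samples at 0 and 60 min quenched 1:1 with ice-cold acetonitrile; supernatant analyzed by UPLC–QToF MS (positive ion). Hepatocyte-only and buffer-only negatives; verapamil and 7-hydroxycoumarin as viability controls.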

The nature of data set [9]: Clearance in male Wistar Han rat at 1 mg/kg, iv administered as single dose measured upto 24 hrs. It counts as ADME, organism-based. The settings on record: in vivo. The procedure, abridged:
(§2)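 Male jugular-vein-cannulated Wistar Han rats, 263–319 g, single dose. IV: 1 mg/kg as 2 mL/kg of 0.5 mg/mL in 5% DMSO/95% HPCD (20% w/v), not fasted. PO: 10 mg/kg as 5 mL/kg of 2 mg/mL suspension in 5% DMSO/95% tween 80/HPCD vehicle, fasted overnight. Serial cannula blood sampling 0.083/0.25–24 h (n = 3/route); parent quantified by QToF against calibration curve.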

Data set [10] in a line: Volume of distribution at steady state in male Wistar Han rat at 1 mg/kg, iv administered as single dose measured upto 24 hrs. It counts as ADME, organism-based. The settings on record: in vivo, read-out: Vdss. A digest of the protocol: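 Male jugular-vein-cannulated Wistar Han rats (n = 3, 263–319 g, not fasted) given 1 mg/kg IV as 2 mL/kg of 0.5 mg/mL solution in 5% DMSO/95% HPCD (20% w/v). Serial blood via cannula from 0.083 to 24 h, mixed with heparinized water and stored at –20 °C. Parent quantified by QToF against a calibration curve.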

Data set [11] can be described thus: Mean residence time in male Wistar Han rat at 1 mg/kg, iv administered as single dose measured upto 24 hrs. Format: ADME, organism-based. The note with it: in vivo. A digest of the protocol: as §2
A short description of data set [12]: Oral bioavailability in Wistar Han rat at 10 mg/kg administered as single dose measured upto 24 hrs. It counts as ADME, organism-based. The note with it: in vivo. The procedure, abridged:
as §2

A short description of data set [13]: Mean residence time in male Wistar Han rat at 1000 mg/kg, po administered as single dose measured upto 24 hrs. It counts as ADME, organism-based. The settings on record: in vivo. The procedure, abridged: (§3)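 Single oral dose 1000 mg/kg in male and female rats, dosing volume 10 mL/kg (n = 6); animals observed 14 days with clinical checks, functional/neurobehavioral tests and body weight, necropsy on d15; exposure parameters from the toxicokinetic arm of this study.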

Data set [14] can be described thus: Mean residence time in female Wistar Han rat at 1000 mg/kg, po administered as single dose measured upto 24 hrs. The settings on record: in vivo. Format: ADME, organism-based. A digest of the protocol: as §3
Data set [15] in a line: Toxicity in female Wistar Han rat assessed as mortality at 1000 mg/kg, po administered as single dose measured over 14 days. It counts as organism-based. The note with it: in vivo, 336 h, time > 14 day. The procedure, abridged: (§4)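 Single oral dose of 1000 mg/kg at 10 mL/kg to male and female rats (n = 6), then 14 d observation. Morbidity and mortality checked twice daily. Clinical signs recorded predose, twice on dosing day, then daily. FOB on d1, d7 or d14. Body weight on d1, 2, 5, 8, 11 and 14. Gross necropsy on d15.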

The nature of data set [16]: Toxicity in female Wistar Han rat assessed as change in body weight at 1000 mg/kg, po administered as single dose measured over 14 days. It counts as organism-based. The settings on record: in vivo, 336 h, time > 14 day. A digest of the protocol: as §4
Data set [17] is described as follows: Toxicity in BALB/c nude mouse xenografted with human HCT-116 cells assessed as change in body weight at 75 to 150 mg/kg, po administered via oral gavage measured daily for 7 days. It counts as organism-based. The note with it: in vivo, 168 h, dose 75-150 mg/kg, time 7 day. The procedure, abridged: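 Female BALB/c nude mice, 6–7 weeks, inoculated s.c. with 5 × 10⁵ HCT116 cells in 1:1 Matrigel/PBS; at 200–300 mm³ randomized; Pd resins (2 mg in 50 μL) injected intratumorally (groups 1–3), then oral gavage daily for 7 days with 150 or 75 mg/kg or vehicle; untreated group. Body weight daily, clinical signs twice daily.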
(In general: A xenograft is tissue or cells of one species grown in another, often human tumour cells in immunodeficient mice.)

Data set [18] is described as follows: Drug distribution in brain of BALB/c mouse xenografted with human HCT-116 cells at 75 to 150 mg/kg, po administered for 7 days. Format: ADME, organism-based. The note with it: in vivo, 168 h, dose 75-150 mg/kg, time 7 day.

In the case of `C#CCOc1ncc(F)c(OCC#C)n1`, the Retention_time in [1] is reported as 0.78 min. Moreover, the EC50 in the data set on BXPC-3 is greater than 100 µM. The Drug metabolism entry in data set [2] is recorded as “Metabolite_Notdetected”. The values for the hepatocyte CLint at 1 µM in data set [3] and in data set [4] were 15.3 µL/min/1e6 cells and 4.51 µL/min/1e6 cells, respectively. In addition, the results for the half-life at 1 µM in data set [5] and in data set [6] were 1.52 h and 5.37 h, respectively. The recovery at 5 µM in data set [7] worked out at 95.7%. Moreover, the remaining at 1 h, 10 µM in data set [8] worked out at 95%. This compound showed a clearance in data set [9] of 52.1 mL/min/kg. Further, in data set [10], the Vd was determined as 1.76 L/kg. The mean residence time (MRT) in [11] is 0.569 h; in [13], 9.7 h; in data set [14], 13.4 h. Besides, the F in data set [12] is on record as 187%. Besides, the Activity entry in [15], in data set [16] and in data set [17] was “Non-Toxic” each time. In addition, in data set [18], the Drug uptake result was “Active”.

The term EC50 denotes the concentration giving half of the maximal effect. Usually half-life stands for the time needed for the level to fall by half in the phase considered. By clearance is commonly meant the volume of plasma or blood freed of the substance per unit of time. A low value points to inefficient removal. Broadly, the MRT is the average time that molecules of a dose stay in the body.

The values are drawn from ChEMBL document CHEMBL5154683, “A 5-FU Precursor Designed to Evade Anabolic and Catabolic Drug Pathways and Activated by Pd Chemistry In Vitro and In Vivo” (J Med Chem, 2022).
